{"source": "ChEMBL document CHEMBL1157407", "about": "“Inhibitors of bacterial multidrug efflux pumps from the resin glycosides of Ipomoea murucoides” (2008)", "format_in_all_cases": "functional", "key": {"HEp-2": {"system": "HEp-2", "experiment": "Cytotoxicity against human Hep2 cells after 72 hrs", "conditions": "HEp-2, 72 h, read-out: ED50 (the source's name)", "how_it_was_run": "(§1)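 Cells grown in RPMI 1640 with 10% fetal bovine serum at 37 °C, 5% CO2, humidified. Log-phase cells treated in triplicate with test samples at 0.16–20 μg/mL for 72 h. Growth read by the NCI sulforhodamine method. ED50 is the dose inhibiting 50% of control growth, estimated from a semilog plot of concentration against percentage of viable cells.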"}, "Staphylococcus aureus [1]": {"system": "Staphylococcus aureus", "experiment": "Antimicrobial activity against epidemic methicillin-resistant Staphylococcus aureus 15 containing mecA gene", "how_it_was_run": "(§2)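 Broth microdilution MIC per NCCLS guidelines, at least in duplicate, in cation-adjusted Mueller-Hinton broth (20 mg/L Ca2+, 10 mg/L Mg2+). Strains grown on nutrient agar first. Inoculum 5×10^5 cfu prepared in 0.9% saline against a McFarland standard. Compounds dissolved in DMSO, 2-fold serial dilutions, final 1–512 µg/mL (DMSO ≤3.125% v/v). MIC taken as lowest concentration with no visible growth.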"}, "Staphylococcus aureus [2]": {"system": "Staphylococcus aureus", "experiment": "Antimicrobial activity against methicillin-resistant Staphylococcus aureus XU212", "how_it_was_run": "as §2"}, "HeLa": {"system": "HeLa", "experiment": "Cytotoxicity against human HeLa cells after 72 hrs", "conditions": "read-out: ED50 (the source's name)", "how_it_was_run": "as §1"}, "Staphylococcus aureus [3]": {"system": "Staphylococcus aureus", "experiment": "Antimicrobial activity against Staphylococcus aureus ATCC 25923", "how_it_was_run": "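Broth microdilution MIC per NCCLS guidelines, at least in duplicate. Inoculum 5×10^5 cfu prepared in 0.9% saline against a McFarland standard. Cation-adjusted Mueller-Hinton broth with 20 mg/L Ca2+ and 10 mg/L Mg2+. Compounds dissolved in DMSO, then 2-fold serial dilutions, final 1–512 μg/mL; DMSO at most 3.125% v/v. MIC is the lowest concentration giving no visible growth.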"}, "KB": {"system": "KB", "experiment": "Cytotoxicity against human KB cells after 72 hrs", "conditions": "read-out: ED50 (the source's name)", "how_it_was_run": "as §1"}, "Staphylococcus aureus [4]": {"system": "Staphylococcus aureus", "experiment": "Antimicrobial activity against multidrug-resistant Staphylococcus aureus over expressing NorA MDR efflux pump", "how_it_was_run": "as §2"}}}
{"smiles": "CCCCC[C@H]1CCCCCCCCCC(=O)O[C@H]2[C@@H](O)[C@H](O[C@H]3[C@H](O1)O[C@H](C)[C@H](O)[C@@H]3O)O[C@@H](C)[C@@H]2O[C@@H]1O[C@@H](C)[C@H](O[C@@H]2O[C@@H](C)[C@H](OC(=O)[C@@H](C)CC)[C@@H](O)[C@H]2O)[C@@H](O[C@@H]2O[C@H](CO)[C@@H](O)[C@H](O)[C@H]2O)[C@H]1OC(=O)[C@@H](C)CC", "note": "[MURUCOIDIN V]", "values": [{"measurement": "EC50", "setting": "HEp-2", "result": "> 20", "unit": "µg/mL"}, {"measurement": "MIC", "setting": "Staphylococcus aureus [1]", "result": 128, "unit": "µg/mL"}, {"measurement": "MIC", "setting": "Staphylococcus aureus [2]", "result": 256, "unit": "µg/mL"}, {"measurement": "EC50", "setting": "HeLa", "result": 13.2, "unit": "µg/mL"}, {"measurement": "MIC", "setting": "Staphylococcus aureus [3]", "result": "> 512", "unit": "µg/mL"}, {"measurement": "EC50", "setting": "KB", "result": "> 20", "unit": "µg/mL"}, {"measurement": "MIC", "setting": "Staphylococcus aureus [4]", "result": 64, "unit": "µg/mL"}]}
{"smiles": "CCCCCCCCCCCC(=O)O[C@H]1[C@H](O[C@@H]2[C@H]3OC(=O)CCCCCCCCC[C@H](CCCCC)O[C@@H]4O[C@H](C)[C@H](O)[C@H](O)[C@H]4O[C@H](O[C@H]2C)[C@@H]3O)O[C@@H](C)[C@H](O[C@@H]2O[C@@H](C)[C@H](OC(=O)[C@@H](C)CC)[C@@H](O)[C@H]2O)[C@H]1O[C@@H]1O[C@H](CO)[C@@H](O)[C@H](O)[C@H]1O", "note": "[MURUCOIDIN XI]", "values": [{"measurement": "EC50", "setting": "HEp-2", "result": "> 20", "unit": "µg/mL"}, {"measurement": "MIC", "setting": "Staphylococcus aureus [1]", "result": "> 512", "unit": "µg/mL"}, {"measurement": "MIC", "setting": "Staphylococcus aureus [2]", "result": "> 512", "unit": "µg/mL"}, {"measurement": "EC50", "setting": "HeLa", "result": "> 20", "unit": "µg/mL"}, {"measurement": "MIC", "setting": "Staphylococcus aureus [3]", "result": "> 512", "unit": "µg/mL"}, {"measurement": "EC50", "setting": "KB", "result": 12.1, "unit": "µg/mL"}, {"measurement": "MIC", "setting": "Staphylococcus aureus [4]", "result": "> 512", "unit": "µg/mL"}]}
{"smiles": "CCCCC[C@H]1CCCCCCCCCC(=O)O[C@H]2[C@@H](O)[C@H](O[C@H]3[C@H](O1)O[C@H](C)[C@H](O)[C@@H]3O)O[C@@H](C)[C@@H]2O[C@@H]1O[C@@H](C)[C@H](O[C@@H]2O[C@@H](C)[C@H](OC(=O)[C@@H](C)CC)[C@@H](O)[C@H]2O)[C@@H](O[C@@H]2O[C@@H](C)[C@H](O)[C@@H](O)[C@H]2O)[C@H]1OC(=O)CCCCCC[C@H](O)CCCC", "note": "[MURUCOIDIN X]", "values": [{"measurement": "EC50", "setting": "HEp-2", "result": "> 20", "unit": "µg/mL"}, {"measurement": "MIC", "setting": "Staphylococcus aureus [1]", "result": "> 512", "unit": "µg/mL"}, {"measurement": "MIC", "setting": "Staphylococcus aureus [2]", "result": "> 512", "unit": "µg/mL"}, {"measurement": "EC50", "setting": "HeLa", "result": "> 20", "unit": "µg/mL"}, {"measurement": "MIC", "setting": "Staphylococcus aureus [3]", "result": "> 512", "unit": "µg/mL"}, {"measurement": "EC50", "setting": "KB", "result": 15.7, "unit": "µg/mL"}, {"measurement": "MIC", "setting": "Staphylococcus aureus [4]", "result": "> 512", "unit": "µg/mL"}]}
{"smiles": "CCn1cc(C(=O)O)c(=O)c2cc(F)c(N3CCNCC3)cc21", "note": "[NORFLOXACIN]", "values": [{"measurement": "EC50", "setting": "HEp-2", "result": "> 20", "unit": "µg/mL"}, {"measurement": "MIC", "setting": "Staphylococcus aureus [1]", "result": 256, "unit": "µg/mL"}, {"measurement": "MIC", "setting": "Staphylococcus aureus [2]", "result": 512, "unit": "µg/mL"}, {"measurement": "MIC", "setting": "Staphylococcus aureus [3]", "result": "> 512", "unit": "µg/mL"}, {"measurement": "MIC", "setting": "Staphylococcus aureus [4]", "result": 32, "unit": "µg/mL"}]}
{"smiles": "C/C=C(\\C)C(=O)O[C@H]1[C@H](O)[C@@H](O)[C@H](O[C@@H]2[C@H]3OC(=O)CCCCCCCCC[C@H](CCCCC)O[C@@H]4O[C@H](C)[C@@H](O)[C@H](O)[C@H]4O[C@@H]4O[C@H](CO)[C@@H](OC(=O)[C@H](C)[C@@H](C)O)[C@H](O)[C@H]4O[C@H](O[C@H]2C)[C@@H]3OC(=O)[C@@H](C)CC)O[C@@H]1C", "note": "[ORIZABIN IX]", "values": [{"measurement": "EC50", "setting": "HEp-2", "result": "> 20", "unit": "µg/mL"}, {"measurement": "MIC", "setting": "Staphylococcus aureus [1]", "result": 256, "unit": "µg/mL"}, {"measurement": "MIC", "setting": "Staphylococcus aureus [2]", "result": 256, "unit": "µg/mL"}, {"measurement": "EC50", "setting": "HeLa", "result": "> 20", "unit": "µg/mL"}, {"measurement": "MIC", "setting": "Staphylococcus aureus [3]", "result": "> 512", "unit": "µg/mL"}, {"measurement": "EC50", "setting": "KB", "result": "> 20", "unit": "µg/mL"}, {"measurement": "MIC", "setting": "Staphylococcus aureus [4]", "result": 512, "unit": "µg/mL"}]}
{"smiles": "CCCCCCCCCCCC(=O)O[C@H]1[C@H](O[C@@H]2[C@H]3OC(=O)CCCCCCCCC[C@H](CCCCC)O[C@@H]4O[C@H](C)[C@H](O)[C@H](O)[C@H]4O[C@H](O[C@H]2C)[C@@H]3O)O[C@@H](C)[C@H](O[C@@H]2O[C@@H](C)[C@H](OC(=O)[C@@H](C)CC)[C@@H](O)[C@H]2O)[C@H]1O[C@@H]1O[C@@H](C)[C@H](O)[C@@H](O)[C@H]1O", "note": "[PESCAPREIN III]", "values": [{"measurement": "EC50", "setting": "HEp-2", "result": 4.7, "unit": "µg/mL"}, {"measurement": "MIC", "setting": "Staphylococcus aureus [1]", "result": "> 512", "unit": "µg/mL"}, {"measurement": "MIC", "setting": "Staphylococcus aureus [2]", "result": "> 512", "unit": "µg/mL"}, {"measurement": "EC50", "setting": "HeLa", "result": "> 20", "unit": "µg/mL"}, {"measurement": "MIC", "setting": "Staphylococcus aureus [3]", "result": "> 512", "unit": "µg/mL"}, {"measurement": "EC50", "setting": "KB", "result": 15.7, "unit": "µg/mL"}, {"measurement": "MIC", "setting": "Staphylococcus aureus [4]", "result": "> 512", "unit": "µg/mL"}]}
{"smiles": "COC(=O)[C@H]1[C@H]2C[C@@H]3c4[nH]c5cc(OC)ccc5c4CCN3C[C@H]2C[C@@H](OC(=O)c2cc(OC)c(OC)c(OC)c2)[C@@H]1OC", "note": "[RESERPINE]", "values": [{"measurement": "EC50", "setting": "HEp-2", "result": "> 20", "unit": "µg/mL"}]}
{"smiles": "CN(C)[C@@H]1C(O)=C(C(N)=O)C(=O)[C@@]2(O)C(O)=C3C(=O)c4c(O)cccc4[C@@](C)(O)[C@H]3C[C@@H]12", "note": "[TETRACYCLINE]", "values": [{"measurement": "MIC", "setting": "Staphylococcus aureus [1]", "result": 256, "unit": "µg/mL"}, {"measurement": "MIC", "setting": "Staphylococcus aureus [2]", "result": 512, "unit": "µg/mL"}, {"measurement": "MIC", "setting": "Staphylococcus aureus [3]", "result": "> 512", "unit": "µg/mL"}, {"measurement": "MIC", "setting": "Staphylococcus aureus [4]", "result": 32, "unit": "µg/mL"}]}
{"smiles": "CC[C@]1(O)C[C@@H]2CN(CCc3c([nH]c4ccccc34)[C@@](C(=O)OC)(c3cc4c(cc3OC)N(C)[C@H]3[C@@](O)(C(=O)OC)[C@H](OC(C)=O)[C@]5(CC)C=CCN6CC[C@]43[C@@H]65)C2)C1", "note": "[VINBLASTINE]", "values": [{"measurement": "EC50", "setting": "HEp-2", "result": "> 20", "unit": "µg/mL"}, {"measurement": "EC50", "setting": "HeLa", "result": "> 20", "unit": "µg/mL"}, {"measurement": "EC50", "setting": "KB", "result": "> 20", "unit": "µg/mL"}]}
